Experimental data published in ChEMBL document CHEMBL4118021, “Studies of TAK1-centered polypharmacology with novel covalent TAK1 inhibitors” (Bioorg Med Chem, 2017).
Values belong to the compound of their own block, whether it stands above or below them. Calls of active or inactive are those of the source. The calls are words filed in the database; no cut-off is given here.

Assays:
[1] = biological target: Dihydropyrimidinase-related protein 2 (Homo sapiens) (UniProt Q16555); assay: Binding affinity to DPYSL2 in human NCI-H23 cells at 1 uM by mass spectrometry based pull down assay; type: cell-based
[2] = biological target: Acyl-coenzyme A thioesterase 13 (Homo sapiens) (UniProt Q9NPJ3); assay: Binding affinity to ACOT13 in human NCI-H23 cells at 1 uM by mass spectrometry based pull down assay; type: cell-based
Method in brief: (§1)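 NCI-H23 or NCI-H358 cells were grown and lysed. Lysates were incubated overnight at 4 °C with 1 μM biotinylated covalent probe or DMSO, then pulled down on streptavidin beads. Proteins were run on polyacrylamide gels and stained with Coomassie. Bands were excised, digested and identified by mass spectrometry.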

[3] = biological target: DnaJ homolog subfamily B member 6 (Homo sapiens) (UniProt O75190); assay: Binding affinity to DNAJB6 in human NCI-H23 cells at 1 uM by mass spectrometry based pull down assay; type: cell-based
[4] = biological target: Mitogen-activated protein kinase kinase kinase 20 (Homo sapiens) (UniProt Q9NYL2); assay: Binding affinity to ZAK in human NCI-H358 cells at 1 uM by mass spectrometry based pull down assay; type: cell-based
[5] = biological target: Proteasome activator complex subunit 1 (Homo sapiens) (UniProt Q06323); assay: Binding affinity to PSME1 in human NCI-H358 cells at 1 uM by mass spectrometry based pull down assay; type: cell-based
[6] = biological target: T1, Serine/threonine-protein kinase D2 (Homo sapiens) (UniProt Q9BZL6); assay: Binding affinity to PRKD2 in human NCI-H358 cells at 1 uM by mass spectrometry based pull down assay; type: cell-based
T1 sequence (whole entry): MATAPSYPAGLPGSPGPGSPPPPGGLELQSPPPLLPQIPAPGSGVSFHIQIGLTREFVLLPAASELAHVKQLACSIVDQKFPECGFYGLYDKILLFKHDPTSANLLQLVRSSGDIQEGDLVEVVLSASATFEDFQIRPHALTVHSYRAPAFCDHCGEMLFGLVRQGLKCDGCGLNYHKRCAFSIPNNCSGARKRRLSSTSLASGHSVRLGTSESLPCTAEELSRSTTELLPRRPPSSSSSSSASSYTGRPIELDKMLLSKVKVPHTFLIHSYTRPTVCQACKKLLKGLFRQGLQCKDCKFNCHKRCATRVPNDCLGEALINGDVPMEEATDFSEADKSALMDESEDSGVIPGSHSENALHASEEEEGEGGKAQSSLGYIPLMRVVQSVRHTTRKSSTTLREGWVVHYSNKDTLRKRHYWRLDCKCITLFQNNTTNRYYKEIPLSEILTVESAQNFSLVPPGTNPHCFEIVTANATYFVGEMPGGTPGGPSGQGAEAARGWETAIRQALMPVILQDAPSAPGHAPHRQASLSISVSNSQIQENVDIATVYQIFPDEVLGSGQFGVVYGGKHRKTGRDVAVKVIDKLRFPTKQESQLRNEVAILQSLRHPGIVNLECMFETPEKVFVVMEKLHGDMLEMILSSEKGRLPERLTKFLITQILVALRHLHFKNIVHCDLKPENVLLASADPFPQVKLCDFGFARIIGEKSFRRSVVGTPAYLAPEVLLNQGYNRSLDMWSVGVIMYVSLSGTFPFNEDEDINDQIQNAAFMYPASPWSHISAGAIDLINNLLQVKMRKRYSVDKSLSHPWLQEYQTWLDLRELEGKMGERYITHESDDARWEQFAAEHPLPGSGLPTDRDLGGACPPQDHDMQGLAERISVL

[7] = biological target: Ubiquitin-associated protein 2-like (Homo sapiens) (UniProt Q14157); assay: Binding affinity to UBAP2L in human NCI-H358 cells at 1 uM by mass spectrometry based pull down assay; type: cell-based
[8] = biological target: Deaminated glutathione amidase (Homo sapiens) (UniProt Q86X76); assay: Binding affinity to NIT1 in human NCI-H23 cells at 1 uM by mass spectrometry based pull down assay; type: cell-based
[9] = biological target: DnaJ homolog subfamily A member 2 (Homo sapiens) (UniProt O60884); assay: Binding affinity to DNAJA2 in human NCI-H23 cells at 1 uM by mass spectrometry based pull down assay; type: cell-based
[10] = biological target: TGF-beta-activated kinase 1 and MAP3K7-binding protein 1 (Homo sapiens) (UniProt Q15750); assay: Binding affinity to TAB1 in human NCI-H23 cells at 1 uM by mass spectrometry based pull down assay; type: cell-based
[11] = biological target: Low molecular weight phosphotyrosine protein phosphatase (Homo sapiens) (UniProt P24666); assay: Binding affinity to ACP1 in human NCI-H358 cells at 1 uM by mass spectrometry based pull down assay; type: cell-based; method in brief: as §1
[12] = biological target: Peripheral plasma membrane protein CASK (Homo sapiens) (UniProt O14936); assay: Inhibition of CASK in human SKCO1 cells at 1 uM after 4 hrs using biotin labeled ETGQQFAVKIVDVAK probe by mass-spectrometric analysis relative to control; type: cell-based
[13] = biological target: Serine/threonine-protein kinase RIO3 (Homo sapiens) (UniProt O14730); assay: Inhibition of full length human RIOK3 (1 to 519 residues) expressed in bacterial expression system assessed as enzyme activity at 1 uM by KINOMEScan assay relative to control; set-up: scale not given: the % may be the effect or the level left
Method in brief: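 In vitro ATP-site competition binding assay (KinomeScan) across a panel of 456 kinases. Compound was tested at 1 and 10 μM. The read-out is the binding inhibition score relative to control.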

[14] = biological target: Serine/threonine-protein kinase TAO2 (Homo sapiens) (UniProt Q9UL54); assay: Inhibition of TAO2 in human SKCO1 cells at 1 uM after 4 hrs using biotin labeled DVKAGNILLSEPGLVK probe by mass-spectrometric analysis relative to control; type: cell-based
Sequence of Serine/threonine-protein kinase TAO2 (Homo sapiens) (Q9UL54 whole entry): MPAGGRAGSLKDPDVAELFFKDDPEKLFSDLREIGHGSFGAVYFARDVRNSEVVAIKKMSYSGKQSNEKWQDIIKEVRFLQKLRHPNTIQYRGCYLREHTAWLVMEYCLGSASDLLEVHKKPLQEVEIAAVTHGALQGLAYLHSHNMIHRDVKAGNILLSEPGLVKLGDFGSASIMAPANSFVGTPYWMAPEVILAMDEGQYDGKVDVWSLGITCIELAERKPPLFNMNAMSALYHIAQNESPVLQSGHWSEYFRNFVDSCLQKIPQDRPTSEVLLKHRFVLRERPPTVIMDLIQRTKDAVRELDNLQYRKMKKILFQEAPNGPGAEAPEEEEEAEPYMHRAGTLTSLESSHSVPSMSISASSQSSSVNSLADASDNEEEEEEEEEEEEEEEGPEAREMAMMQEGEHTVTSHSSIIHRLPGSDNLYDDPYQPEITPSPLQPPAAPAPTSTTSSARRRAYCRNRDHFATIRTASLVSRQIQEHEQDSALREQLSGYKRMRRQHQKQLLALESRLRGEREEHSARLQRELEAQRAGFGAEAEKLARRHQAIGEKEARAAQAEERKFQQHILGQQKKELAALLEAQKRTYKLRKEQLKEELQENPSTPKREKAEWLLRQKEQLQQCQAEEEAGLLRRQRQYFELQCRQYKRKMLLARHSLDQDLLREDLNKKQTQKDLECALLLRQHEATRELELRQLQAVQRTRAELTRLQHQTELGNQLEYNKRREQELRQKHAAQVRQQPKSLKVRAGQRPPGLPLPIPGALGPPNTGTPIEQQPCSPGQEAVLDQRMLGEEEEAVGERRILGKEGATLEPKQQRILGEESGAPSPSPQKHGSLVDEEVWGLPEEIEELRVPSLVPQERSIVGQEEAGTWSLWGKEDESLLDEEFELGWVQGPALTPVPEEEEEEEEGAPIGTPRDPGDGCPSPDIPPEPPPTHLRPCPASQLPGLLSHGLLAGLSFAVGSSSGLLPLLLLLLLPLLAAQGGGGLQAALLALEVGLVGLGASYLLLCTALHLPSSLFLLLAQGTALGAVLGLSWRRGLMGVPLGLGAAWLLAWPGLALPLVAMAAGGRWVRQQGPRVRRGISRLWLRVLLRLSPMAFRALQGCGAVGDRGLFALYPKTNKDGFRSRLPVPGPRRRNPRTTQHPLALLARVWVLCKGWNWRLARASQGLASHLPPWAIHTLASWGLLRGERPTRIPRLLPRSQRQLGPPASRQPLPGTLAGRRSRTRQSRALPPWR

Sequence of DnaJ homolog subfamily B member 6 (Homo sapiens) (O75190 whole entry): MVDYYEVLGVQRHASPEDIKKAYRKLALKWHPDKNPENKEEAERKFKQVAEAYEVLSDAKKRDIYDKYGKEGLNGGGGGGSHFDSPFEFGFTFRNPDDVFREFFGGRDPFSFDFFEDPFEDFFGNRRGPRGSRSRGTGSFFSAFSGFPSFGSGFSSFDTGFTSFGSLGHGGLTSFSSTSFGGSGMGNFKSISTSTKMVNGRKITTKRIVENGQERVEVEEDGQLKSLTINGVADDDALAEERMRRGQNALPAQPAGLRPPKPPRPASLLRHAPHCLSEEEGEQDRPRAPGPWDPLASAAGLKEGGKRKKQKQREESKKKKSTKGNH
Sequence of Deaminated glutathione amidase (Homo sapiens) (Q86X76 whole entry): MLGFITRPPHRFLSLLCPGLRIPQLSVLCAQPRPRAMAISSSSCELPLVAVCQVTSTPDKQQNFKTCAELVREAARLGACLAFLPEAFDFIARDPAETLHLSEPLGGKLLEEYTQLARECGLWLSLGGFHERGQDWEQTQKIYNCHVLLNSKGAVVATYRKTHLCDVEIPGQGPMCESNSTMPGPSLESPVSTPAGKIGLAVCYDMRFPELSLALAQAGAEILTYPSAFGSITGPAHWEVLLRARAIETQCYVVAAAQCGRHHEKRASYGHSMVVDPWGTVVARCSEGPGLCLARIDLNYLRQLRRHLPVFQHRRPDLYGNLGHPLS
Sequence of Acyl-coenzyme A thioesterase 13 (Homo sapiens) (Q9NPJ3 whole entry): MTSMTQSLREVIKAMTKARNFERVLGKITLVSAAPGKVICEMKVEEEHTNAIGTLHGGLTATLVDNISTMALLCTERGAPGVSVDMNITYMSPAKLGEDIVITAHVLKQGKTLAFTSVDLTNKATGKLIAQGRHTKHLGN
Sequence of Low molecular weight phosphotyrosine protein phosphatase (Homo sapiens) (P24666 whole entry): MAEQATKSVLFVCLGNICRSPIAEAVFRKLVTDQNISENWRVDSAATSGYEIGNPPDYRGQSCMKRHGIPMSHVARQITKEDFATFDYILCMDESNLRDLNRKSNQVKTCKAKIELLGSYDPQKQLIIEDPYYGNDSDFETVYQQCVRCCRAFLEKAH
Sequence of Serine/threonine-protein kinase RIO3 (Homo sapiens) (O14730 whole entry, the tested form may be a part): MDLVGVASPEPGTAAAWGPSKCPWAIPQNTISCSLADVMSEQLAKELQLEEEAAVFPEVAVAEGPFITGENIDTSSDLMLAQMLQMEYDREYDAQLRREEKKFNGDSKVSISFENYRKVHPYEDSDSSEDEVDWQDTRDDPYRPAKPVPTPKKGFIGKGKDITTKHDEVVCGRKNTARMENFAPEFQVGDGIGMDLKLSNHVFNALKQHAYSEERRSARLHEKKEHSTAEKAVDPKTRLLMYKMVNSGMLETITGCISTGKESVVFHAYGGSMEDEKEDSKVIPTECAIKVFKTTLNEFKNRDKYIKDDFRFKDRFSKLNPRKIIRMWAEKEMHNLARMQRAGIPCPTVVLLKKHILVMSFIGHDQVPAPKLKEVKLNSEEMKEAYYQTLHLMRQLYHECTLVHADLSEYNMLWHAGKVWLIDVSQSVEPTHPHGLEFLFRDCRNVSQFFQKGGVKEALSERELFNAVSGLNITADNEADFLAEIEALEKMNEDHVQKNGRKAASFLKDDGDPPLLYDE
Sequence of Peripheral plasma membrane protein CASK (Homo sapiens) (O14936 whole entry, the tested form may be a part): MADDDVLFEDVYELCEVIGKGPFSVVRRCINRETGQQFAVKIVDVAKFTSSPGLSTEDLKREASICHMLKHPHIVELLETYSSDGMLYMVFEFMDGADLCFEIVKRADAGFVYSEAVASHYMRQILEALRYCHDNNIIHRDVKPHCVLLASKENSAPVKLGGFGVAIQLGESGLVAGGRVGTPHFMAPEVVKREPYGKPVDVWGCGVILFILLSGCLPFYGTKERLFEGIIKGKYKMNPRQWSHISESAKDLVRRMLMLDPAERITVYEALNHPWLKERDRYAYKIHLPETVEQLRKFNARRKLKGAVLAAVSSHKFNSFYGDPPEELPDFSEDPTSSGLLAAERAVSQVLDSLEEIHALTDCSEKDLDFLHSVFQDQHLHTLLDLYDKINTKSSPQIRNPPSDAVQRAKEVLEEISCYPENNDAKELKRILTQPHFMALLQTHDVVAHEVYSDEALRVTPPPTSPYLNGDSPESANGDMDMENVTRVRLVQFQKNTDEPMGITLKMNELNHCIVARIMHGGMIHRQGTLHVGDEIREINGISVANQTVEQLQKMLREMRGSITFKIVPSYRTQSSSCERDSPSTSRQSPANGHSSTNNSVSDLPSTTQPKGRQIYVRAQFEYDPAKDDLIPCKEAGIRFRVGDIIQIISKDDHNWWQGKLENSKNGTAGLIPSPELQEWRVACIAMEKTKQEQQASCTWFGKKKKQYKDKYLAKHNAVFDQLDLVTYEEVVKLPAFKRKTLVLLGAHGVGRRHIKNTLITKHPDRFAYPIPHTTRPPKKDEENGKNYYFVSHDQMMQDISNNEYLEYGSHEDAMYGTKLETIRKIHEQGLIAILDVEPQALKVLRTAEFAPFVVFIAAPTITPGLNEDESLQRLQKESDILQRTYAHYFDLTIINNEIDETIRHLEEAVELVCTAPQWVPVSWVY
Sequence of Mitogen-activated protein kinase kinase kinase 20 (Homo sapiens) (Q9NYL2 2-800 limits assumed): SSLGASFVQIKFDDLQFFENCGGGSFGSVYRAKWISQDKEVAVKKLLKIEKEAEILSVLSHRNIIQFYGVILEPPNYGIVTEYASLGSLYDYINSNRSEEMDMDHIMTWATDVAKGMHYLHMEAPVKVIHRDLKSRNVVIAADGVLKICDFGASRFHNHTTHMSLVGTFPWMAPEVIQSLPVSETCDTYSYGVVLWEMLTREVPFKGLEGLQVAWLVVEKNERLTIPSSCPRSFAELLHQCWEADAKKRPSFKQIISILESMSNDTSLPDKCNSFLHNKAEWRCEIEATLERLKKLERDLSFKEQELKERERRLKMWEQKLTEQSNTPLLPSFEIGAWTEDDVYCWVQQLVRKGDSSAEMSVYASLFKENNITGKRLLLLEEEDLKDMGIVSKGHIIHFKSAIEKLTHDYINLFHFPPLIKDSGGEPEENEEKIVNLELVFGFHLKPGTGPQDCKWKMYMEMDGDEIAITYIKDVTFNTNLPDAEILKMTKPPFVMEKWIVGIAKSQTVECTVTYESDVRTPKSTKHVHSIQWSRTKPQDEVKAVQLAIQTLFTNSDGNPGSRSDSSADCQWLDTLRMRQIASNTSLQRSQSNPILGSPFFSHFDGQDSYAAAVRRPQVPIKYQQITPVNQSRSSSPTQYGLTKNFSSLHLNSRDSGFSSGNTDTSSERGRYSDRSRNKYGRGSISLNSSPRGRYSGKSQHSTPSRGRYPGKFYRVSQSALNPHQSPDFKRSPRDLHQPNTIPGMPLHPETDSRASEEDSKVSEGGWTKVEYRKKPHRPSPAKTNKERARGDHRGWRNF
Sequence of Proteasome activator complex subunit 1 (Homo sapiens) (Q06323 whole entry, one chain of several): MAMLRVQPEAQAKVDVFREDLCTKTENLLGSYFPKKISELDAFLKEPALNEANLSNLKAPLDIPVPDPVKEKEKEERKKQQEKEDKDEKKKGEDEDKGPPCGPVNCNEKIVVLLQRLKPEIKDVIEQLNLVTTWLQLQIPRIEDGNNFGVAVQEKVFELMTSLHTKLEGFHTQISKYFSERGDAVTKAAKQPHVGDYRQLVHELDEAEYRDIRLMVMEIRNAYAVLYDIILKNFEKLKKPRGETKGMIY

- Activity [1]: Active
- Activity [2]: Active
- Activity [3]: Active
- Activity [4]: Active
- Activity [5]: Active
- Activity [6]: Active
- Activity [7]: Active
- Activity [8]: Active
- Activity [9]: Active
- Activity [10]: Active
- Activity [11]: Active
SMILES: C=CC(=O)Nc1ccccc1Nc1nc(Nc2ccc(N3CCN(CCOCCOCCOCCNC(=O)CCCC[C@@H]4SC[C@@H]5NC(=O)N[C@@H]54)CC3)cc2)ncc1Cl

SMILES: C=CC(=O)Nc1ccccc1Nc1nc(Nc2ccc(N3CCN(C)CC3)cc2)ncc1Cl
- inhibition [12]: -10%

SMILES: COc1cc(O)c2c(c1)/C=C/C[C@H](O)[C@H](O)C(=O)/C=C\C[C@H](C)OC2=O
- Activity [13]: 74%
- inhibition [14]: -2.5%
